Rows were chosen to be rich in hits. Some 2.3% of all compounds tested hit in one or more screens of this group.
Bfl-1 A1 inh = inhibitors of the anti-apoptotic protein A1, read as caspase activation | 330,000 tested, 0.066% active | MEF A1-2A-BIM cells, Caspase-Glo 3/7 luminescence, 3 h; percent of clofoctol response, vehicle zero | caspase activation, % (concentration not given with the values);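 active = over half of replicate activation scores above 10%, or exactly half above 10 with the replicate mean above 10; inconclusive = replicate mean below 10 yet half the replicates above 10; inactive = over half of replicates below 10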
Beta cell apopt = blocks beta cell apoptosis; INS-1E cytokine-induced death, ATP luminescence, 48 h; percent of positive-control rescue, neutral wells zero; protection from apoptosis, % (concentration not given with the values); 300,000 tested, 0.8% active; AID 435005;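 active = Every replicate reaches about 75%, or at least half do and their mean reaches it too, limit read from the data; inconclusive = At least half of replicates reach the limit but their mean does not; inactive = Under half of replicates reach the limit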;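 note: 0% = cytokine-treated negative control wells and 100% = positive control rescue; higher means more ATP so stronger rescue from cytokine killing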
KLF5 inh = suppresses KLF5 promoter-driven expression; DLD-1 KLF5 promoter-luciferase reporter, luminescence; inhibition, % at 5 µM; 290,000 tested, 0.23% active; AID 1700;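 active = inhibition above a per-plate limit of that plate's mean compound inhibition plus 3 SD, cut at about 60% in these data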;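 note: 0% = DMSO wells and 100% = LY294002 at 200 µM; higher means less KLF5 promoter-driven luciferase light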
T cruzi inh = T. cruzi replication inhibition; T. cruzi beta-gal in NIH3T3, luminescence, 90 h; inhibition, % (concentration not given with the values); 300,000 tested, 1.4% active; AID 1885;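 active = mean inhibition across valid replicates above about 55%, limit read from the data; inconclusive = mean below that limit but half or more replicates reach it; inactive = mean below it, under half of replicates reach it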;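 note: signal also drops with host cell toxicity which is not excluded here; 0% = plate median of DMSO wells and 100% = zero luminescence signal; higher percent means less beta-gal luminescence so fewer parasites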
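Assay system: NIH/3T3 host cells with β-galactosidase reporter T. cruzi; input: 5,000 host fibroblasts per well; compound: single 50 nL compound addition per well in DMSO; timing: ≥90 h infection period, 3 h prior cell attachment; measured by: GalScreen β-gal luminescence, detergent lysis, 60 min; evaluation: percent inhibition of parasite-derived β-gal signal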
HIF activator = HIF pathway transcriptional activation; U2OS HRE-luciferase reporter, luminescence; normalized: DMSO 0%, desferrioxamine 100%; 300,000 tested, 0.32% active; activation, % at 7.5 µM (by protocol);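 active = mean activation of at least 10% of the iron chelator positive control signal, with at least half of replicates also reaching 10%; inconclusive = mean and replicate majority disagree about reaching 10%; inactive = mean and most replicates under 10%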
* hit, by the source's call; ? = inconclusive; / = no result given.

SMILES	Bfl-1 A1 inh	Beta cell apopt	KLF5 inh	T cruzi inh	HIF activator
Cc1nc(SCC(=O)NCCN2C(=O)CSC2=O)nc(C)c1C	0.8	-4.3	/	/	/
O=C(NCCCn1ccnc1)c1c(F)cccc1F	-0.5	-5.2	-13.4	-5.9	0.1
C/C(=N\NC(=O)COc1cc(C)cc(C)c1)c1cccc(NC(=O)C2CCC2)c1	0.2	-3.0	1.4	11.9	-0.2
CCNC(=S)Nc1ccc2c(c1)oc1ccccc12	0.2	3.1	/	-8.4	2.7
Fc1ccc(COc2ccccc2CNCc2ccncc2)cc1	-0.1	2.0	-21.1	56.4*	-0.5
COc1ccc(CNc2ccc3c(c2)CCC3)cc1Br	1.4	16.1	-0.6	46.8	3.5
Cc1nnsc1C(=O)N/N=C/c1ccc2ccccc2c1O	-3.5	124.5*	-12.2	54.7*	115.5*
CCCNC(=O)c1ccc(N2CCC3(CC2)CC(c2cccc(Br)c2)=NO3)c(NC(=O)c2ccc(Cl)c([N+](=O)[O-])c2)c1	0.4	-1.1	/	10.6	1.2
Cc1ccc(-c2nnc(Sc3nc4ccccc4o3)c3ccccc23)cc1	0.4	2.4	-3.0	13.1	93.9*
COC(=O)c1cnc(N2CCCN(S(=O)(=O)c3ccc(C(F)(F)F)cc3)CC2)nc1C(F)(F)F	0.4	-0.6	-5.7	55.3*	-1.1
CC1CCCC(C)N1C(=O)Cn1cnc2cc([N+](=O)[O-])ccc2c1=O (stereo unspecified)	-1.7	1.6	-16.9	9.3	-1.4
CCOC(=O)C1(CCOc2ccccc2)CCN(Cc2ccc3nonc3c2)CC1	1.3	8.5	-13.8	66.9*	-1.5
CCOC(=O)C1CCN(S(=O)(=O)c2cccc3nonc23)CC1	0.5	5.8	-8.7	-14.5	-0.8
O=C1N(Cc2cccc(Cl)c2)C[C@@H]2C[C@@H](c3cccc4ncccc34)N3CCC[C@@]123	0.1	9.2	-0.9	8.1	-0.7
CCN(CC1CCCN(CCc2cccc(OC)c2)C1)C(=O)c1ccoc1C (stereo unspecified)	0.4	-0.2	-4.0	50.6	0.2
Cc1c(OCC(=O)NC2CCN(Cc3ccccc3)CC2)ccc2c3c(c(=O)oc12)CCC3	1.2	17.5	0.8	32.9	-0.1
CS(=O)(=O)NCc1ccccc1Br	0.5	1.4	/	/	/
COc1cc(C#Cc2c(-c3cncn3C)n(C)c3ccc(Br)cc23)cc(OC)c1	0.0	3.5	/	/	/
COC(=O)c1ccccc1NC(=O)c1nc(S(=O)(=O)Cc2ccccc2)ncc1Cl	0.5	98.7*	40.1	44.0	-0.1
Cc1ccccc1CC1SC(N=C(N)N)=NC1=O (stereo unspecified)	-1.6	/	-20.2	-1.0	2.4
Cc1ccccc1Nc1nnc(SCC(=O)NCC2CCCO2)s1 (stereo unspecified)	-0.6	-0.3	/	/	/
O=C(Cn1nc(-c2nn(CC(=O)c3ccccc3)c3[n+]2CCCCC3)[n+]2c1CCCCC2)c1ccccc1	0.2	-4.7	-5.1	8.9	-0.3
O=C(Nc1ccc(-n2ccc(C(F)(F)F)n2)cc1)Nc1cccc(Cl)c1	0.0	116.3*	-55.5	62.1*	2.0
CC(=O)NC(c1ccccc1)c1cc([N+](=O)[O-])c2cccnc2c1O (stereo unspecified)	0.6	36.5	-20.4	31.3	1.8
CCn1c(=O)n(CC)c2cc(N3CCCC3)c(NC(=O)c3cc(Br)ccc3OC)cc21	-0.5	47.0	-18.5	64.3*	-0.3
SMILES	Bfl-1 A1 inh	Beta cell apopt	KLF5 inh	T cruzi inh	HIF activator
CN(C)C(CNC(=O)c1cc2ccccc2o1)c1ccco1 (stereo unspecified)	0.6	1.5	/	/	/
Clc1ccc(-c2nnc(Sc3nc4ccccc4o3)c3ccccc23)cc1	-0.1	6.6	-48.1	2.0	-0.4
Cc1ccc(C(c2cc(Cl)c3cccnc3c2O)N2CCN(C)CC2)cc1 (stereo unspecified)	0.1	52.1	27.2	30.2	3.3
c1ccc(Cc2nnc(-c3ccccc3)o2)cc1	-1.3	-3.4	-152.0	-17.4	9.7*
COC(=O)C1=CN(Cc2ccc(OC)c(OC)c2)C=C(C(=O)OC)C1c1cccc(F)c1	-0.4	5.0	-42.5	63.4*	-0.9
COc1ccc(CNC(=O)COc2ccc(Br)c(C)c2)cc1	-2.9	-3.8	-20.9	0.0	0.7
N/C(=N\OC(=O)c1ccc2ccccc2c1)c1ccccc1Cl	-0.7	-6.3	-180.2	71.5*	2.8
Cc1cccc(NC(=O)c2sc3nc4c(c(-c5cccs5)c3c2N)CN(C)CC4)c1	-0.4	-1.4	-9.8	39.7	-0.1
CC(C)c1ccc(CN2CCSCC2)cc1	-0.5	-4.9	4.0	-0.5	0.1
Nc1c2c(nc3ccccc13)CSCC2	0.4	/	/	54.7*	0.0
CCOC(=O)c1[nH]c(C)c(C(=O)OCC(=O)N(Cc2ccccc2)C(C)C)c1C	0.3	-7.2	/	/	/
Nc1c(N(CCC2=CCCCC2)C(=O)c2ccc([N+](=O)[O-])o2)c(=O)[nH]c(=O)n1Cc1ccccc1	0.2	18.8	/	66.0*	-24.8
CCS(=O)(=O)N1CCN(Cc2c[nH]c3ccccc23)CC1	1.2	-5.6	-9.6	-8.6	-0.9
CC1(C)Oc2ccc(/C=C/C(=O)N3CCOCC3)c(O)c2C(N2CCOCC2)C1O (stereo unspecified)	-0.8	2.5	-22.6	-11.4	0.3
CC(=O)c1cccc(NS(=O)(=O)c2ccc(N/C=C\C(=O)c3ccc(F)cc3)cc2)c1	-0.5	97.9*	-19.5	13.0	-0.6
CCOC(=O)c1c(CSc2ccc(CC)cc2)oc2ccc(O)c(CN(C)C)c12	-0.4	4.0	-25.0	62.5*	0.7
COc1ccc(C(=O)/C=C/C(=O)N(CC(=O)NC2CCCCC2)Cc2ccccc2)c(O)c1	/	/	-37.6	59.7*	-8.4
CCC12C(=O)C(CC)(C(c3ccccc3)=C1c1ccccc1)[C@@H]1C(=O)N(c3ccc(C)cc3)C(=O)C12 (stereo partly specified)	1.4	12.5	-29.0	57.2*	-0.9
CCCn1ncc(CN2CCCC(C(=O)c3cccc(OC(C)C)c3)C2)c1C (stereo unspecified)	0.2	-1.7	-32.6	55.0*	0.0
CCCCCCCNC1=CC(=O)CC(c2ccccc2)C1 (stereo unspecified)	0.2	91.1*	-8.3	18.7	-0.4
CCN(CC(=O)NCc1cccs1)C(=O)c1ccc(C)o1	3.1	0.5	/	/	/
Cn1ccsc1=NC(=O)c1cccc(OC(F)F)c1	-3.4	0.5	-128.6	1.7	-2.1
Cc1nc(SCc2nc3c(C)cccc3[nH]2)c2oc3ccccc3c2n1	0.4	6.7	/	/	/
Oc1c(C(Nc2cccc(C(F)(F)F)c2)c2cccnc2)ccc2cccnc12 (stereo unspecified)	1.3	4.6	-7.3	?	1.8
CN(Cc1ccccc1)S(=O)(=O)c1ccc(Cl)c(C(=O)OCC(=O)NC2CCS(=O)(=O)C2)c1 (stereo unspecified)	-0.4	-4.1	/	/	/
COc1ccc(C(=O)CC(=O)c2ccccc2)cc1	-4.9	2.6	/	-1.0	3.1
COc1ccc(C)cc1Nc1n[n+](-c2ccccc2)c(-c2c(OC)ccc3ccccc23)s1	0.0	124.2*	/	/	/
O=C(CCc1ccccc1)NC1(Cc2ccccc2)CCN(CCCc2ccccc2)C1=O (stereo unspecified)	-1.3	44.9	/	/	/
